Measurements reported in ChEMBL document CHEMBL4837203, “Innovative C2-symmetric testosterone and androstenedione dimers: Design, synthesis, biological evaluation on prostate cancer cell lines and binding study to recombinant CYP3A4” (Eur J Med Chem, 2021).

Columns and labels:
[1] = system: PC-3; experiment: Antiproliferative activity against androgen-insensitive human PC-3 cells assessed as inhibition of cell growth incubated for 48 hrs by MTT assay; format: functional, cell-based; settings: PC-3, 48 h
How it was run: (§1)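 MTT assay. Cells were seeded at 8 × 10^3/well and left overnight, then grown 48 h in fresh medium with a range of compound concentrations. They were stained with 0.5 mg/mL MTT for 3 h, solubilised in 10% Triton X-100 in acidic isopropanol (0.1 N HCl), and read at 590 nm. Growth inhibition was calculated against control plates fixed on the treatment day. LNCaP and PC3 were kept in RPMI with 10% calf serum. Three replicate wells per condition, three independent repeats.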

[2] = system: DU-145; experiment: Antiproliferative activity against androgen-insensitive human DU-145 cells assessed as inhibition of cell growth incubated for 48 hrs by MTT assay; format: functional, cell-based; settings: DU-145, 48 h
[3] = system: LNCaP; experiment: Antiproliferative activity against androgen-sensitive human LNCaP cells assessed as inhibition of cell growth incubated for 48 hrs by MTT assay; format: functional, cell-based; how it was run: as §1
[4] = system: LNCaP; experiment: Antiproliferative activity against androgen-sensitive human LNCaP cells assessed as inhibition of DHT-induced cell growth at 0.125 uM incubated for 48 hrs by MTT assay relative to non-stimulation; format: functional; parameters: scale not given: the % may be the effect or the level left
How it was run: (§2)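 LNCaP cells seeded at 8 × 10^3/well in RPMI with 10% FBS and grown 48 h. Then treated with 0.1 nM DHT alone or with test agent at 0.125, 0.25, 0.5 or 1 μM for 48 h. Control was 0.1% DMSO. MTT for 3 h at 37 °C, OD read at 590 nm. Growth expressed as fold of DMSO control. Triplicate wells, three independent repeats.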

[5] = system: LNCaP; experiment: Antiproliferative activity against androgen-sensitive human LNCaP cells assessed as inhibition of testosterone-induced cell growth at 0.25 uM incubated for 48 hrs by MTT assay; format: functional; parameters: scale not given: the % may be the effect or the level left
How it was run: (§3)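 Androgen-stimulated proliferation in LNCaP: cells seeded at 8 × 10^3/well in RPMI with 10% FBS and grown 48 h. Then exposed 48 h to 0.1 nM testosterone alone or combined with test agent at 0.125–1 μM. Vehicle control was 0.1% DMSO. Read-out was MTT (3 h, 37 °C) at OD 590 nm, as fold induction versus vehicle. Triplicate wells ×3 repeats.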

[6] = system: LNCaP; experiment: Antiproliferative activity against androgen-sensitive human LNCaP cells assessed as inhibition of testosterone-induced cell growth at 1 uM incubated for 48 hrs by MTT assay relative to non-stimulation; format: functional; parameters: scale not given: the % may be the effect or the level left
How it was run: (§4)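 LNCaP cells were seeded at 8 × 10^3/well in medium with 10% FBS and grown 48 h. They were then exposed for 48 h to 0.1 nM testosterone or DHT, alone or with compound at 0.125, 0.25, 0.5 or 1 μM. Vehicle control was 0.1% DMSO. Read-out was MTT for 3 h at 37 °C, then OD 590 nm, given as fold proliferation versus vehicle. Triplicate wells, three independent repeats; SEM, n = 3.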

[7] = system: LNCaP; experiment: Antiproliferative activity against androgen-sensitive human LNCaP cells assessed as inhibition of DHT-induced cell growth at 0.5 uM incubated for 48 hrs by MTT assay relative to non-stimulation; format: functional; parameters: scale not given: the % may be the effect or the level left; how it was run: as §2
[8] = system: LNCaP; experiment: Antiproliferative activity against androgen-sensitive human LNCaP cells assessed as inhibition of DHT-induced cell growth at 0.25 uM incubated for 48 hrs by MTT assay relative to non-stimulation; format: functional; parameters: scale not given: the % may be the effect or the level left; how it was run: as §4
[9] = system: LNCaP; experiment: Antiproliferative activity against androgen-sensitive human LNCaP cells assessed as inhibition of DHT-induced cell growth at 1 uM incubated for 48 hrs by MTT assay relative to non-stimulation; format: functional; parameters: scale not given: the % may be the effect or the level left; how it was run: as §2
[10] = target: T1, Cytochrome P450 3A4 (Homo sapiens, UniProt P08684); experiment: Inhibition of human CYP3A4 assessed as dissociation constant; format: ADME
T1 sequence (P08684 whole entry): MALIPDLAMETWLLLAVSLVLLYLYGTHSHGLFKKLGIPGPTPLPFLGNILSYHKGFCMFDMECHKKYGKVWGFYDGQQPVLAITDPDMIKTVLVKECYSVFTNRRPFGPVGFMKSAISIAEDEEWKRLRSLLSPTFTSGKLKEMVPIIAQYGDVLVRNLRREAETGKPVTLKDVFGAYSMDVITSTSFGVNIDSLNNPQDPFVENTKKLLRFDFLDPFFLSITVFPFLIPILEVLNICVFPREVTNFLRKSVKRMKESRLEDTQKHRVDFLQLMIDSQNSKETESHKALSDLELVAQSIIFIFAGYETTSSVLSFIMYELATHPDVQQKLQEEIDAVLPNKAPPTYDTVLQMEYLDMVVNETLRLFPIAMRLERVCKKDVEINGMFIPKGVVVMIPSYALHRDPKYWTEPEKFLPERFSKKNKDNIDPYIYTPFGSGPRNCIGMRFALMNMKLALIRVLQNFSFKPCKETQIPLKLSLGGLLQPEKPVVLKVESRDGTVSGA
How it was run: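 Spectral titration of 2 μM codon-optimized full-length human CYP3A4 in 0.1 M phosphate pH 7.4 with 20% glycerol and 1 mM DTT, at ambient temperature. Ligand was added from DMSO in small aliquots, keeping final solvent below 2%. Absorbance difference spectra were recorded, and Kd was taken from hyperbolic or quadratic fits to the titration plots.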

[11] = system: LNCaP; experiment: Antiproliferative activity against androgen-sensitive human LNCaP cells assessed as inhibition of DHT-induced cell growth at 0.125 uM incubated for 48 hrs by MTT assay; format: functional; parameters: scale not given: the % may be the effect or the level left; how it was run: as §2
[12] = system: LNCaP; experiment: Antiproliferative activity against androgen-sensitive human LNCaP cells assessed as inhibition of testosterone-induced cell growth at 0.125 uM incubated for 48 hrs by MTT assay relative to non-stimulation; format: functional; parameters: scale not given: the % may be the effect or the level left; how it was run: as §3
[13] = system: LNCaP; experiment: Antiproliferative activity against androgen-sensitive human LNCaP cells assessed as inhibition of testosterone-induced cell growth at 0.5 uM incubated for 48 hrs by MTT assay relative to non-stimulation; format: functional; parameters: scale not given: the % may be the effect or the level left; how it was run: as §3
[14] = target: T1, Cytochrome P450 3A4; experiment: Inhibition of recombinant human CYP3A4 using BFC as substrate; format: ADME
How it was run: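 Codon-optimized full-length recombinant human CYP3A4 in a soluble reconstituted system. Activity measured was debenzylation of 7-benzyloxy-4-(trifluoromethyl)coumarin; IC50 values were determined.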

**Q.** For `C[C@]12CC[C@H]3[C@@H](C([C@H]4C=CC[C@H]5C(=O)OC(=O)[C@@H]45)CC4=CC(=O)CC[C@@]43C)[C@@H]1CC[C@@H]2O` (some centres not stated), which IC50 [1] is on record?
**A.** 62.5 µM

**Q.** What about the IC50 [2] of the same molecule?
**A.** 86.5 µM

**Q.** What about the IC50 [3] of the same molecule?
**A.** 131 µM

**Q.** For `C=C/C=C/[C@@H]1CC2=CC(=O)CC[C@]2(C)[C@H]2CC[C@]3(C)C(=O)CC[C@H]3[C@H]12`, which IC50 [1] is on record?
**A.** 51.7 µM

**Q.** And the IC50 [2]?
**A.** 21.3 µM

**Q.** What about the IC50 [3] of the same molecule?
**A.** 33.5 µM

**Q.** `C[C@]12CC[C@H]3[C@@H]([C@H](/C=C/C=C/C=C/[C@@H]4CC5=CC(=O)CC[C@]5(C)[C@H]5CC[C@]6(C)[C@@H](O)CC[C@H]6[C@H]45)CC4=CC(=O)CC[C@@]43C)[C@@H]1CC[C@@H]2O` was tested. Which Activity [4] did it give?
**A.** 76%

**Q.** And the Activity [5]?
**A.** 86%

**Q.** And the Activity [6]?
**A.** 98%

**Q.** What about the Activity [7] of the same molecule?
**A.** 83%

**Q.** What about the Activity [8] of the same molecule?
**A.** 83%

**Q.** What about the Activity [9] of the same molecule?
**A.** 100%

**Q.** What about the Kd [10] of the same molecule?
**A.** 5.5 µM

**Q.** And the Activity [11]?
**A.** 45%

**Q.** What about the IC50 [1] of the same molecule?
**A.** 13.6 µM

**Q.** What about the Activity [12] of the same molecule?
**A.** 45%

**Q.** What about the Activity [13] of the same molecule?
**A.** 100%

**Q.** What about the IC50 [2] of the same molecule?
**A.** 14.4 µM

**Q.** What about the IC50 [14] of the same molecule?
**A.** 1.2 µM

**Q.** What about the IC50 [3] of the same molecule?
**A.** 12 µM

**Q.** Which results are given for `C[C@]12CC[C@H]3[C@@H]([C@H](C/C=C/C[C@@H]4CC5=CC(=O)CC[C@]5(C)[C@H]5CC[C@]6(C)[C@@H](O)CC[C@H]6[C@H]45)CC4=CC(=O)CC[C@@]43C)[C@@H]1CC[C@@H]2O`?
**A.** Kd [10]: 7.1 µM; IC50 [14]: 6.5 µM

**Q.** For `C[C@]12CC[C@H]3[C@@H]([C@H](C/C=C\C[C@@H]4CC5=CC(=O)CC[C@]5(C)[C@H]5CC[C@]6(C)[C@@H](O)CC[C@H]6[C@H]45)CC4=CC(=O)CC[C@@]43C)[C@@H]1CC[C@@H]2O`, which Kd [10] is on record?
**A.** 0.37 µM

**Q.** And the IC50 [14]?
**A.** 0.8 µM

**Q.** With `C[C@]12CC[C@H]3[C@@H]([C@H](/C=C/C=C/C=C/[C@@H]4CC5=CC(=O)CC[C@]5(C)[C@H]5CC[C@]6(C)[C@H](O)CC[C@H]6[C@H]45)CC4=CC(=O)CC[C@@]43C)[C@@H]1CC[C@H]2O` as the molecule, how does the Activity [4] read?
**A.** 54%

**Q.** What about the Activity [5] of the same molecule?
**A.** 100%

**Q.** And the Activity [6]?
**A.** 84%

**Q.** What about the Activity [7] of the same molecule?
**A.** 86%

**Q.** And the Activity [8]?
**A.** 84%

**Q.** And the Activity [9]?
**A.** 100%

**Q.** And the Kd [10]?
**A.** 1.6 µM

**Q.** What about the Activity [11] of the same molecule?
**A.** 45%

**Q.** And the IC50 [1]?
**A.** 44.5 µM

**Q.** What about the Activity [12] of the same molecule?
**A.** 82%

**Q.** And the Activity [13]?
**A.** 112%

**Q.** What about the IC50 [2] of the same molecule?
**A.** 21.4 µM

**Q.** And the IC50 [14]?
**A.** 22 µM

**Q.** What about the IC50 [3] of the same molecule?
**A.** 37.1 µM

**Q.** For `C=C/C=C/[C@@H]1CC2=CC(=O)CC[C@]2(C)[C@H]2CC[C@]3(C)[C@@H](O)CC[C@H]3[C@H]12`, which IC50 [1] is on record?
**A.** 34.1 µM

**Q.** What about the IC50 [2] of the same molecule?
**A.** 29 µM

**Q.** And the IC50 [3]?
**A.** 28.8 µM

**Q.** How did the Kd [10] turn out when `C[C@]12CCC(=O)C=C1C[C@@H](/C=C/C=C/C=C/[C@@H]1CC3=CC(=O)CC[C@]3(C)[C@H]3CC[C@]4(C)C(=O)CC[C@H]4[C@H]13)[C@@H]1[C@@H]2CC[C@]2(C)C(=O)CC[C@@H]12` was run?
**A.** 1.4 µM

**Q.** What about the IC50 [1] of the same molecule?
**A.** 29 µM

**Q.** And the IC50 [2]?
**A.** 53.6 µM

**Q.** What about the IC50 [14] of the same molecule?
**A.** 3.6 µM

**Q.** And the IC50 [3]?
**A.** 72.7 µM

**Q.** `C=C/C=C/[C@@H]1CC2=CC(=O)CC[C@]2(C)[C@H]2CC[C@]3(C)[C@H](O)CC[C@H]3[C@H]12` was tested. Which IC50 [1] did it give?
**A.** 31.5 µM

**Q.** What about the IC50 [2] of the same molecule?
**A.** 23.8 µM

**Q.** What about the IC50 [3] of the same molecule?
**A.** 16.6 µM

**Q.** Which IC50 [1] does the source give for `CC(=O)O[C@]1(C(C)=O)CC[C@H]2[C@@H]3C=C(Cl)C4=CC(=O)[C@@H]5C[C@@H]5[C@]4(C)[C@H]3CC[C@@]21C` [CYPROTERONE ACETATE] here?
**A.** 56.9 µM

**Q.** What about the IC50 [2] of the same molecule?
**A.** 50.7 µM

**Q.** And the IC50 [3]?
**A.** 59.6 µM
